In ChEMBL document CHEMBL3352384, “Synthesis and biological activity of new salicylanilide N,N-disubstituted carbamates and thiocarbamates” (Bioorg Med Chem, 2014):
≈ marks a conversion by molar mass, not a printed value.

Tests used:
[1] = tested on: Trichophyton mentagrophytes; assay: Antimicrobial activity against Trichophyton mentagrophytes 445 after 72 hrs by microdilution method; format: functional; conditions: Trichophyton mentagrophytes, 445, 72 h
Outline: (§1)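 Broth microdilution in RPMI 1640 with glutamine, with fluconazole and amphotericin B as references. For filamentous fungi, MIC is expressed as the IC50, i.e. the concentration giving 50% growth reduction versus control. Each determination was done twice.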

HepG2 = assay: Cytotoxicity against human HepG2 cells assessed as reduction in cell viability after 24 hrs by MTS assay; format: cell-based; conditions: HepG2, 24 h
Outline: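 HepG2 hepatocellular carcinoma cells (passage 3–4) were grown in Eagle's MEM with 10% FBS, 1% L-glutamine and non-essential amino acids. Compounds were added from DMSO at eight concentrations in triplicate, with 10% DMSO as the 0% viability control. Viability was read by tetrazolium salt reduction (CellTiter 96 AQueous One). IC50 is the concentration reducing viability to 50% of control.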

[2] = Selectivity index, ratio of IC50 for human HepG2 cells to MIC for Trichophyton mentagrophytes 445
[3] = tested on: Trichophyton mentagrophytes; assay: Antimicrobial activity against Trichophyton mentagrophytes 445 after 120 hrs by microdilution method; format: functional; conditions: Trichophyton mentagrophytes, 445, 120 h; outline: as §1
[4] = Inhibition of Mycobacterium tuberculosis H37Rv isocitrate lyase assessed as glyoxylate phenyl hydrazone formation at 10 uM
[5] = tested on: Staphylococcus epidermidis; assay: Antimicrobial activity against Staphylococcus epidermidis H 6966/08 after 48 hrs by microdilution method; format: functional; conditions: H 6966/08, 48 h
Outline: (§2)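 Broth microdilution in Mueller-Hinton broth, compounds dissolved in DMSO, final concentrations 500 to 0.49 µM. Benzylpenicillin and bacitracin were run as comparators. MIC was taken as 95% (IC95) or greater growth reduction versus control. Each determination was done twice.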

Mycobacterium kansasii [6] = assay: Antimycobacterial activity against Mycobacterium kansasii 235/80 assessed as complete growth inhibition after 21 days; format: functional; conditions: 235/80, 504 h
Outline: (§3)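 Dilutions of M. kansasii inoculum were 10-4 for strain 235/80 and 10-5 for clinical isolate 6509/96. MIC was the lowest concentration giving complete growth inhibition, run in quadruplicate and repeated twice.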

Mycobacterium avium [7] = assay: Antimycobacterial activity against Isoniazid, rifampicin, ofloxacin and ethambutol-resistant Mycobacterium avium 330/88 assessed as complete growth inhibition after 21 days; format: functional; conditions: 330/88, 504 h
Outline: (§4)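 M. tuberculosis 331/88 (H37Rv) inoculum diluted 10-3, M. avium 330/88 diluted 10-5. MIC is the lowest concentration giving complete growth inhibition. Isoniazid and p-aminosalicylic acid as references. Quadruplicate, repeated twice.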

[8] = tested on: Staphylococcus epidermidis; assay: Antimicrobial activity against Staphylococcus epidermidis H 6966/08 after 24 hrs by microdilution method; format: functional; conditions: H 6966/08, 24 h; outline: as §2
Mycobacterium kansasii [9] = assay: Antimycobacterial activity against clinical isolate Mycobacterium kansasii 6509/96 assessed as complete growth inhibition after 14 days; format: functional; conditions: 6509/96, 336 h; outline: as §3
Mycobacterium kansasii [10] = assay: Antimycobacterial activity against clinical isolate Mycobacterium kansasii 6509/96 assessed as complete growth inhibition after 7 days; format: functional; conditions: 6509/96, 168 h; outline: as §3
[11] = tested on: Mycobacterium tuberculosis; assay: Antimycobacterial activity against Mycobacterium tuberculosis H37Rv 331/88 assessed as complete growth inhibition after 14 days; format: functional; conditions: H37Rv 331/88, 336 h; outline: as §4
[12] = Selectivity index, ratio of IC50 for human HepG2 cells to MIC for atypical mycobacteria
Outline: (§5)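 Selectivity index = HepG2 IC50 / MIC. HepG2 cells (passage 3–4) grown in Eagle's MEM with 10% FBS, L-glutamine and non-essential amino acids. Compounds added from DMSO, eight concentrations in triplicate, tetrazolium-reduction colorimetric read-out. IC50 is the concentration reducing viability to 50% of control; 10% DMSO as 0% viability.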

Staphylococcus aureus [13] = assay: Antimicrobial activity against Staphylococcus aureus CCM 4516/08 after 24 hrs by microdilution method; format: functional; conditions: CCM 4516/08, 24 h
Outline: (§6)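 Mueller-Hinton broth microdilution; compounds dissolved in DMSO, final concentrations 500 to 0.49 µM. […] Benzylpenicillin and bacitracin as comparators. Each determination done twice.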

Staphylococcus aureus [14] = assay: Antimicrobial activity against methicillin-resistant Staphylococcus aureus H 5996/08 after 24 hrs by microdilution method; format: functional; conditions: H 5996/08, 24 h; outline: as §6
Mycobacterium kansasii [15] = assay: Antimycobacterial activity against Mycobacterium kansasii 235/80 assessed as complete growth inhibition after 7 days; format: functional; conditions: 235/80, 168 h; outline: as §3
[16] = Selectivity index, ratio of IC50 for human HepG2 cells to MIC for methicillin-resistant Staphylococcus aureus H 5996/08; outline: as §5
[17] = Selectivity index, ratio of IC50 for human HepG2 cells to MIC for Mycobacterium tuberculosis H37Rv; format: toxicity, cell-based; conditions: read-out: Selectivity Index
Outline: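 Selectivity index = HepG2 IC50 / MIC. HepG2 cells (passage 3–4) grown in Eagle's MEM with 10% FBS, L-glutamine and non-essential amino acids. Compounds added from DMSO, eight concentrations in triplicate, tetrazolium-reduction colorimetric read-out.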

[18] = tested on: Mycobacterium tuberculosis; assay: Antimycobacterial activity against Mycobacterium tuberculosis H37Rv 331/88 assessed as complete growth inhibition after 21 days; format: functional; conditions: H37Rv 331/88, 504 h; outline: as §4
Mycobacterium avium [19] = assay: Antimycobacterial activity against Isoniazid, rifampicin, ofloxacin and ethambutol-resistant Mycobacterium avium 330/88 assessed as complete growth inhibition after 14 days; format: functional; conditions: 330/88, 336 h; outline: as §4
Mycobacterium kansasii [20] = assay: Antimycobacterial activity against clinical isolate Mycobacterium kansasii 6509/96 assessed as complete growth inhibition after 21 days; format: functional; conditions: 6509/96, 504 h; outline: as §3
Enterococcus sp. [21] = assay: Antimicrobial activity against Enterococcus sp. J 14365/08 after 48 hrs by microdilution method; format: functional; conditions: J 14365/08, 48 h; outline: as §2
Mycobacterium kansasii [22] = assay: Antimycobacterial activity against Mycobacterium kansasii 235/80 assessed as complete growth inhibition after 14 days; format: functional; conditions: 235/80, 336 h; outline: as §3
Staphylococcus aureus [23] = assay: Antimicrobial activity against Staphylococcus aureus CCM 4516/08 after 48 hrs by microdilution method; format: functional; conditions: CCM 4516/08, 48 h; outline: as §6
Enterococcus sp. [24] = assay: Antimicrobial activity against Enterococcus sp. J 14365/08 after 24 hrs by microdilution method; format: functional; conditions: J 14365/08, 24 h; outline: as §2
Staphylococcus aureus [25] = assay: Antimicrobial activity against methicillin-resistant Staphylococcus aureus H 5996/08 after 48 hrs by microdilution method; format: functional; conditions: H 5996/08, 48 h; outline: as §6

SMILES	MIC [1] [µM]	IC50 (HepG2) [µM]	Selectivity Index [2]	MIC [3] [µM]	inhibition [4] [%]	MIC [5] [µM]	MIC (Mycobacterium kansasii [6]) [µM]	MIC (Mycobacterium avium [7]) [µM]	MIC [8] [µM]	MIC (Mycobacterium kansasii [9]) [µM]	MIC (Mycobacterium kansasii [10]) [µM]	MIC [11] [µM]	Selectivity Index [12]	MIC (Staphylococcus aureus [13]) [µM]	MIC (Mycobacterium kansasii [15]) [µM]	selectivity ratio [17]	MIC [18] [µM]	MIC (Mycobacterium avium [19]) [µM]	MIC (Mycobacterium kansasii [20]) [µM]	MIC (Mycobacterium kansasii [22]) [µM]	other results
OC(Cn1cncn1)(Cn1cncn1)c1ccc(F)cc1F [FLUCONAZOLE]	7.81 (≈ 2.39 µg/mL)	> 300	>2.4	125 (≈ 38.3 µg/mL)	–	–	–	–	–	–	–	–	–	–	–	–	–	–	–	–	–
CN(C)C(=O)Oc1ccc(Cl)cc1C(=O)Nc1ccc(F)cc1	125 (≈ 42.1 µg/mL)	444	3.6	125 (≈ 42.1 µg/mL)	8	> 125	125 (≈ 42.1 µg/mL)	125 (≈ 42.1 µg/mL)	> 125	125 (≈ 42.1 µg/mL)	62.5 (≈ 21 µg/mL)	32 (≈ 10.8 µg/mL)	3.6	125 (≈ 42.1 µg/mL)	62.5 (≈ 21 µg/mL)	14	32 (≈ 10.8 µg/mL)	125 (≈ 42.1 µg/mL)	125 (≈ 42.1 µg/mL)	125 (≈ 42.1 µg/mL)	MIC (Staphylococcus aureus [14]): > 125 µM; Selectivity Index [16]: <=3.6; MIC (Enterococcus sp. [21]): > 125 µM; MIC (Staphylococcus aureus [23]): > 125 µM; MIC (Enterococcus sp. [24]): 125 µM (≈ 42.1 µg/mL); MIC (Staphylococcus aureus [25]): > 125 µM
O=C(Nc1ccc(Br)cc1)c1cc(Cl)ccc1O	–	15.7	16	–	13	–	8 (≈ 2.61 µg/mL)	16 (≈ 5.23 µg/mL)	–	8 (≈ 2.61 µg/mL)	4 (≈ 1.31 µg/mL)	4 (≈ 1.31 µg/mL)	1	–	4 (≈ 1.31 µg/mL)	3.9	4 (≈ 1.31 µg/mL)	8 (≈ 2.61 µg/mL)	8 (≈ 2.61 µg/mL)	8 (≈ 2.61 µg/mL)	–
O=C(Nc1ccc(F)cc1)c1cc(Cl)ccc1O	–	26.1	3.3	–	14	–	16 (≈ 4.25 µg/mL)	32 (≈ 8.5 µg/mL)	–	16 (≈ 4.25 µg/mL)	8 (≈ 2.13 µg/mL)	8 (≈ 2.13 µg/mL)	0.8	–	8 (≈ 2.13 µg/mL)	3.3	8 (≈ 2.13 µg/mL)	16 (≈ 4.25 µg/mL)	16 (≈ 4.25 µg/mL)	16 (≈ 4.25 µg/mL)	–
O=C(Nc1ccc(Cl)cc1)c1cc(Cl)ccc1O	–	21.7	11.1	–	13	–	8 (≈ 2.26 µg/mL)	16 (≈ 4.51 µg/mL)	–	8 (≈ 2.26 µg/mL)	4 (≈ 1.13 µg/mL)	4 (≈ 1.13 µg/mL)	1.4	–	4 (≈ 1.13 µg/mL)	5.4	4 (≈ 1.13 µg/mL)	8 (≈ 2.26 µg/mL)	8 (≈ 2.26 µg/mL)	8 (≈ 2.26 µg/mL)	–
CN(C)C(=S)Oc1ccc(Cl)cc1C(=O)Nc1ccc(Cl)cc1	1.95 (≈ 0.72 µg/mL)	83.5	442.8	1.95 (≈ 0.72 µg/mL)	6	31.2 (≈ 11.5 µg/mL)	16 (≈ 5.91 µg/mL)	16 (≈ 5.91 µg/mL)	7.81 (≈ 2.88 µg/mL)	16 (≈ 5.91 µg/mL)	16 (≈ 5.91 µg/mL)	4 (≈ 1.48 µg/mL)	5.2	3.9 (≈ 1.44 µg/mL)	8 (≈ 2.95 µg/mL)	10.4	8 (≈ 2.95 µg/mL)	16 (≈ 5.91 µg/mL)	16 (≈ 5.91 µg/mL)	16 (≈ 5.91 µg/mL)	MIC (Staphylococcus aureus [14]): 3.9 µM (≈ 1.44 µg/mL); Selectivity Index [16]: 21.4; MIC (Enterococcus sp. [21]): > 125 µM; MIC (Staphylococcus aureus [23]): 7.81 µM (≈ 2.88 µg/mL); MIC (Enterococcus sp. [24]): 125 µM (≈ 46.2 µg/mL); MIC (Staphylococcus aureus [25]): 7.81 µM (≈ 2.88 µg/mL)
